# How the values were obtained:
# OVCAR-3 = test: Growth inhibition of human OVCAR3 cells at 10 uM relative to control; assay type: functional; conditions: read-out: GI
# Procedure, shortened: (§1)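 Each cell line in a 60-line human tumour panel exposed to one 10 μM concentration. Growth inhibition percentage computed as 100 minus the percentage activity relative to control.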
# SNB-75 = test: Growth inhibition of human SNB75 cells at 10 uM relative to control; assay type: functional; conditions: read-out: GI
# Procedure, shortened: (§2)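 Single-dose screen across the 60-cell-line human tumor panel at 10 μM. Growth inhibition is reported as a percentage, taken as 100 minus the % growth relative to untreated control.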
# Mus musculus [1] = test: Anticonvulsant activity in mouse assessed as protection against strychnine-induced seizure at 1 mmol/kg, ip administered 30 min prior to strychnine-challenge measured after 60 mins relative to control; assay type: functional
# PC-3 = test: Growth inhibition of human PC3 cells at 10 uM relative to control; assay type: functional; conditions: read-out: GI; procedure, shortened: as §1
# MCF7 = test: Growth inhibition of human MCF7 cells at 10 uM relative to control; assay type: functional; conditions: read-out: GI; procedure, shortened: as §1
# UACC-62 = test: Growth inhibition of human UACC62 cells at 10 uM relative to control; assay type: functional; conditions: read-out: GI; procedure, shortened: as §2
# SF-539 = test: Growth inhibition of human SF539 cells at 10 uM relative to control; assay type: functional; conditions: read-out: GI; procedure, shortened: as §1
# A549 = test: Growth inhibition of human A549 cells at 10 uM relative to control; assay type: functional; conditions: read-out: GI; procedure, shortened: as §1
# Mus musculus [2] = species: Mus musculus; test: Protective index, ratio of TD50 for mouse to ED50 for pentylenetetrazol-induced seizure in mouse; assay type: functional
# Procedure, shortened: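 Mice. Index is TD50/ED50. TD50 is the dose causing minimal neurological toxicity in 50% of mice in the Chimney test. ED50 is the dose protecting 50% of mice against pentylenetetrazole-induced seizures. Both are estimated from testing at several doses.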
# HCT-15 = test: Growth inhibition of human HCT15 cells at 10 uM relative to control; assay type: functional; conditions: read-out: GI; procedure, shortened: as §1
# EKVX = test: Growth inhibition of human EKVX cells at 10 uM relative to control; assay type: functional; conditions: read-out: GI; procedure, shortened: as §1
# RPMI-8226 = test: Growth inhibition of human RPMI8226 cells at 10 uM relative to control; assay type: functional; conditions: read-out: GI; procedure, shortened: as §1
# Mus musculus [3] = test: Anticonvulsant activity in mouse assessed as protection against pentylenetetrazol-induced seizure at 1 mmol/kg, ip administered 30 min prior to pentylenetetrazol-challenge measured after 60 mins relative to control; assay type: functional
# SK-MEL-5 = test: Growth inhibition of human SK-MEL-5 cells at 10 uM relative to control; assay type: functional; conditions: read-out: GI; procedure, shortened: as §1
# K562 = test: Growth inhibition of human K562 cells at 10 uM relative to control; assay type: functional; conditions: read-out: GI; procedure, shortened: as §1
# HT-29 = test: Growth inhibition of human HT-29 cells at 10 uM relative to control; assay type: functional; conditions: read-out: GI; procedure, shortened: as §1
# Malme-3M = test: Growth inhibition of human MALME-3M cells at 10 uM relative to control; assay type: functional; conditions: read-out: GI; procedure, shortened: as §1
# [4] = Therapeutic index, ratio of LD50 for mouse to ED50 for pentylenetetrazol-induced seizure in mouse; assay type: organism-based; conditions: in vivo, read-out: Ratio LD50/ED50
# Procedure, shortened: (§3)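 In mice, LD50 is the dose causing 50% mortality. ED50 is the dose protecting 50% of mice against pentylenetetrazole-induced seizures. Therapeutic index = LD50/ED50.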
# UACC-257 = test: Growth inhibition of human UACC257 cells at 10 uM relative to control; assay type: functional; conditions: read-out: GI; procedure, shortened: as §2
# U-251 = test: Growth inhibition of human U251 cells at 10 uM relative to control; assay type: functional; conditions: read-out: GI; procedure, shortened: as §2
# SNB-19 = test: Growth inhibition of human SNB19 cells at 10 uM relative to control; assay type: functional; conditions: read-out: GI; procedure, shortened: as §2
# SR = test: Growth inhibition of human SR cells at 10 uM relative to control; assay type: functional; conditions: read-out: GI; procedure, shortened: as §2
# CCRF-CEM = test: Growth inhibition of human CCRF-CEM cells at 10 uM relative to control; assay type: functional; conditions: read-out: GI; procedure, shortened: as §1
# UO-31 = test: Growth inhibition of human UO31 cells at 10 uM relative to control; assay type: functional; conditions: read-out: GI; procedure, shortened: as §2
# OVCAR-5 = test: Growth inhibition of human OVCAR5 cells at 10 uM relative to control; assay type: functional; conditions: read-out: GI; procedure, shortened: as §1
# SK-MEL-28 = test: Growth inhibition of human SK-MEL-28 cells at 10 uM relative to control; assay type: functional; conditions: read-out: GI; procedure, shortened: as §1
# ACHN = test: Growth inhibition of human ACHN cells at 10 uM relative to control; assay type: functional; conditions: read-out: GI; procedure, shortened: as §1
# CAKI-1 = test: Growth inhibition of human CAKI-1 cells at 10 uM relative to control; assay type: functional; conditions: read-out: GI; procedure, shortened: as §1
# Mus musculus [5] = test: Anticonvulsant activity in mouse assessed as protection against maximal electroshock-induced seizure at 1 mmol/kg, ip administered 30 min prior to maximal electroshock-challenge measured after 60 mins relative to control; assay type: functional
# SW-620 = test: Growth inhibition of human SW620 cells at 10 uM relative to control; assay type: functional; conditions: read-out: GI; procedure, shortened: as §2
# KM12 = test: Growth inhibition of human KM12 cells at 10 uM relative to control; assay type: functional; conditions: read-out: GI; procedure, shortened: as §1
# [6] = Toxicity in ip dose mouse assessed as mortality; assay type: organism-based; conditions: in vivo; procedure, shortened: as §3
# Mus musculus [7] = test: Anticonvulsant activity in ip dosed mouse assessed as protection against pentylenetetrazol-induced seizure administered 30 min prior to pentylenetetrazol-challenge measured after 60 mins; assay type: functional
# Procedure, shortened: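 Mice received several doses for quantification. ED50 taken as the dose protecting 50% of mice against pentylenetetrazol-induced seizures.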
# BT-549 = test: Growth inhibition of human BT549 cells at 10 uM relative to control; assay type: functional; conditions: read-out: GI; procedure, shortened: as §1
# A498 = test: Growth inhibition of human A498 cells at 10 uM relative to control; assay type: functional; conditions: read-out: GI; procedure, shortened: as §1
# MDA-MB-435 = test: Growth inhibition of human MDA-MB-435 cells at 10 uM relative to control; assay type: functional; conditions: read-out: GI; procedure, shortened: as §1
# [8] = Neurotoxicity in ip dosed mouse assessed as impaired motor coordination administered 30 mins prior to test by chimney test; assay type: toxicity, organism-based; conditions: in vivo
# Procedure, shortened: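 Mice, Chimney test. TD50 is the dose that produces minimal neurological toxicity (impaired motor coordination) in 50% of animals, estimated from testing at several doses.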
structure (smiles),measurement,setting,value
CCOC(=O)Nc1ccc2c(=O)n(-c3ccccc3C)c(C)nc2c1,inhibition of growth at 10 µM,OVCAR-3,3.8%
same,inhibition of growth at 10 µM,SNB-75,21.3%
same,Activity,Mus musculus [1],0%
same,inhibition of growth at 10 µM,PC-3,11.2%
same,inhibition of growth at 10 µM,MCF7,5%
same,inhibition of growth at 10 µM,UACC-62,15.8%
same,inhibition of growth at 10 µM,SF-539,17.2%
same,inhibition of growth at 10 µM,A549,3%
same,Ratio TD50/ED50,Mus musculus [2],2.4
same,inhibition of growth at 10 µM,HCT-15,6.4%
same,inhibition of growth at 10 µM,EKVX,11.6%
same,inhibition of growth at 10 µM,RPMI-8226,6.5%
same,Activity,Mus musculus [3],100%
same,inhibition of growth at 10 µM,SK-MEL-5,2.4%
same,inhibition of growth at 10 µM,K562,6.2%
same,inhibition of growth at 10 µM,HT-29,7.8%
same,inhibition of growth at 10 µM,Malme-3M,5.4%
same,selectivity ratio,[4],2.6
same,inhibition of growth at 10 µM,UACC-257,7%
same,inhibition of growth at 10 µM,U-251,4.5%
same,inhibition of growth at 10 µM,SNB-19,5.7%
same,inhibition of growth at 10 µM,SR,24.1%
same,inhibition of growth at 10 µM,CCRF-CEM,2.2%
same,inhibition of growth at 10 µM,UO-31,24.1%
same,inhibition of growth at 10 µM,OVCAR-5,3.2%
same,inhibition of growth at 10 µM,SK-MEL-28,1.72%
same,inhibition of growth at 10 µM,ACHN,4%
same,inhibition of growth at 10 µM,CAKI-1,5.3%
same,Activity,Mus musculus [5],100%
same,inhibition of growth at 10 µM,SW-620,2%
same,inhibition of growth at 10 µM,KM12,12%
same,LD50,[6],1930 µmol/kg
same,ED50,Mus musculus [7],740 µmol/kg
same,inhibition of growth at 10 µM,BT-549,3.5%
same,inhibition of growth at 10 µM,A498,4%
same,inhibition of growth at 10 µM,MDA-MB-435,41.6%
same,TD50 at 0.5 h,[8],1780 µmol/kg
